In ChEMBL document CHEMBL4118144, “Design, Synthesis, and Testing of Potent, Selective Hepsin Inhibitors via Application of an Automated Closed-Loop Optimization Platform” (J Med Chem, 2018):
The source made the active and inactive calls.

Experiments:
Format in all cases: cell-based
Serine protease hepsin [1] = biological target: T1, Serine protease hepsin (Homo sapiens, UniProt P05981); experiment: Inhibition of hepsin-mediated conversion of Pro-HGF into active form in human Hs578T cells assessed as decrease in MET phosphorylation at 1 uM preincubated for 30 mins followed by recombinant human pro-HGF addition measured after 30 mins by immunoblot method
In short: (§1)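 Hs578T or HCC1937 breast cells incubated with DMSO or inhibitor, then 50 ng/mL recombinant human Pro-HGF added; MET pathway activation (phospho-MET) assessed by immunoblotting.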

Serine protease hepsin [2] = biological target: T1, Serine protease hepsin; experiment: Inhibition of hepsin-mediated conversion of Pro-HGF into active form in human HCC1937 cells assessed as decrease in MET phosphorylation at 1 uM preincubated for 30 mins followed by recombinant human pro-HGF addition measured after 30 mins by immunoblot method; in short: as §1
[3] = test system: Serine protease hepsin (Homo sapiens), P05981 [D161E,R162K]; experiment: Inhibition of recombinant C-terminal His10-tagged human Hepsin (R45 to […] residues) D161E/ R162K double mutant expressed in mouse NS0 cells assessed as decrease in HGF alpha chain formation at 1 uM incubated for 30 mins in presence of recombinant human pro-HGF by immunoblot method
In short: (§2)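 Recombinant human Pro-HGF incubated with recombinant human hepsin plus inhibitor at 37°C for 30 min; processing analysed by immunoblot with an antibody recognizing Pro-HGF and the α and β chains.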

[4] = test system: Serine protease hepsin (Homo sapiens), P05981 [D161E,R162K]; experiment: Inhibition of recombinant C-terminal His10-tagged human Hepsin (R45 to […] residues) D161E/ R162K double mutant expressed in mouse NS0 cells assessed as decrease in HGF beta chain formation at 1 uM incubated for 30 mins in presence of recombinant human pro-HGF by immunoblot method; in short: as §2

Measured: inhibition

Chain of Serine protease hepsin (Homo sapiens), P05981 [D161E,R162K] (P05981 whole entry D161E/R162K): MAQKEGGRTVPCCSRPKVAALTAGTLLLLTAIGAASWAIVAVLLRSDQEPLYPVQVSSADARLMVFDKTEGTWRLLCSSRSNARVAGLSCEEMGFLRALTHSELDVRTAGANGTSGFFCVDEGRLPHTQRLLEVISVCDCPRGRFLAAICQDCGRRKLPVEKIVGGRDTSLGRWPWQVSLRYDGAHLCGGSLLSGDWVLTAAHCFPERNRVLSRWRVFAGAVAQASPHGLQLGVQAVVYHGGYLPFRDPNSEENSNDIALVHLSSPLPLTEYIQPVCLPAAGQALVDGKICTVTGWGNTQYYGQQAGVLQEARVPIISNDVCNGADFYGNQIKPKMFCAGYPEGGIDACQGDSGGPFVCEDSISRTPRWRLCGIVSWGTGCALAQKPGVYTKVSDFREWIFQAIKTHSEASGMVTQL
T1 sequence (P05981 1-162 limits assumed): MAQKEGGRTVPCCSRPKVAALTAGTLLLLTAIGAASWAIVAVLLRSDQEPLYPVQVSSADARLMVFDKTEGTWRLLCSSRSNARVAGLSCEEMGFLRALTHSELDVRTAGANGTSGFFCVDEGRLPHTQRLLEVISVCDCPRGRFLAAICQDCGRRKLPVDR
T1 sequence (P05981 163-417 limits assumed): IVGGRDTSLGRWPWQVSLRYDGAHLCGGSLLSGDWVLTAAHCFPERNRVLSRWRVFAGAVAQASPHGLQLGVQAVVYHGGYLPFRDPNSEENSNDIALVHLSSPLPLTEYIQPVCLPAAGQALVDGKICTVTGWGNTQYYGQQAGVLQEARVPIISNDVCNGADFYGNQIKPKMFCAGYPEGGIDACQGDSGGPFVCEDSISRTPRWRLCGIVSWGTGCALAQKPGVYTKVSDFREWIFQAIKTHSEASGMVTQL

Cc1ccc(S(=O)(=O)N[C@@H](C(=O)Nc2ccc(C(=N)N)cc2)c2ccccc2)cc1
active: all assays above
